Sampled rows, rich in hits. Any-hit rate of the full collection: about 2.9%.
EBNA-1 inh – blocks EBNA-1 binding to DNA; actives 0.34% (n = 300,000); EBNA-1 DNA binding, fluorescence polarization; AID 1950; inhibition, % at 14.8 µM; in the data active = inhibition above about 28%
M18AAP inhibitor – PfM18AAP enzyme inhibition; recombinant PfM18AAP, H-Glu-NHMec fluorogenic cleavage; actives 1.2% (n = 290,000); inhibition, % at 7.35 µM;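 active = inhibition above the campaign mean inhibition over all tested compounds plus 3 SD, cut at about 28% in these data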;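 also: 0% = plate median of test compound wells and 100% = 2 mM ZnCl2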
ZTA counter – counter-screen for EBNA-1 inhibitors: inhibitors of Epstein-Barr virus ZTA. ZTA-DNA binding, fluorescence polarization. inhibition, % at 11 µM. actives 0.15% (n = 320,000). P03206. AID 2234; in the data active = inhibition above about 33%
Target sequence (P03206 whole entry, looked up): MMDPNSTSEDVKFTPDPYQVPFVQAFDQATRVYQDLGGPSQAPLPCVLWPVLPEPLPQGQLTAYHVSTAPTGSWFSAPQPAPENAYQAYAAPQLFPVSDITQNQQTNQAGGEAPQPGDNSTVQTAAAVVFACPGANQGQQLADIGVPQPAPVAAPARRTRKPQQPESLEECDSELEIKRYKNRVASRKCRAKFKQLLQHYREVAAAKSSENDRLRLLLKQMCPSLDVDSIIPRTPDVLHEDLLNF
Apaf-1 inh – human Apaf-1 inhibition | reconstituted apoptosome caspase-3 activity, DEVD-Rh110 fluorescence | inhibition, % at 20 µM | actives 0.71% (n = 330,000); active = inhibition of at least 40% at 20 µM;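 also: plate controls were DMSO wells for no effect and DEVD-CHO caspase inhibitor wells for full effect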
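System: reconstituted apoptosome with Apaf-1, cytochrome c, caspase-9, procaspase-3, dATP; Signal: Rh110 fluorescence intensity; Schedule: 30 min compound preincubation, 50 min activation, room temperature; Reagent: cytochrome c trigger plus (Z-DEVD)2-Rh110 caspase-3 substrate.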
PfG6PD inh – PfG6PD (Plasmodium falciparum) enzyme inhibition | PfGluPho enzyme, NADPH resazurin-diaphorase fluorescence | inhibition, % at 20 µM | actives 0.78% (n = 350,000) | AID 504690;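 active = inhibition reaching at least a set limit at 20 µM in the primary screen, cut at about 59% in these data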;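 also: 0% = DMSO wells with substrate and 100% = DMSO wells lacking glucose-6-phosphate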
UBC13 inh – inhibitors of human UBC13 polyubiquitin chain formation | inhibition, % at 20 µM | TR-FRET | P61088 | actives 0.47% (n = 330,000) | AID 485273; in the data active = inhibition above about 45%, passing the limit was not always enough; inconclusive = no clear call, values can overlap the other calls
Target sequence (P61088 whole entry, looked up): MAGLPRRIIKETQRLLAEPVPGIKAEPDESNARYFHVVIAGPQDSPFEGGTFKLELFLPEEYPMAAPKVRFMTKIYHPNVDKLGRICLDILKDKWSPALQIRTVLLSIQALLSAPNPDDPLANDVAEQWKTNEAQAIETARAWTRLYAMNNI
* hit, by the source's call; ? = inconclusive; . = no result shown.

SMILES	EBNA-1 inh	M18AAP inhibitor	ZTA counter	Apaf-1 inh	PfG6PD inh	UBC13 inh
O=C(Cn1nc(-c2ccccc2Cl)ccc1=O)Nc1ccccc1-c1ccccc1	2.7	-10.3	-11.7	55.8*	-6.6	-1.2
COC(=O)c1ccc(NC(=O)CN2CCC(NC(=O)c3ccccc3F)CC2)cc1	.	.	.	.	5.5	.
COc1ccc(CNC(=O)C2CCCN2C(=O)NCc2ccccc2)cc1 (stereo unspecified)	0.9	4.7	-2.1	-12.4	3.7	-2.9
Cn1c(C(=O)NCCCN2CCc3ccccc3C2)cc2c(=O)n(C)c3ccccc3c21	-0.1	0.7	-1.2	9.6	35.6	56.1*
COC(=O)c1ccccc1NC(=O)C1CCN(c2ncnc3c2nc2n3CCCCC2)CC1	-3.3	-2.6	-2.5	15.6	-5.7	10.7
O=C(NC(=S)NNC(=O)c1ccccc1F)c1cccnc1	0.0	28.9*	-6.7	-22.4	-7.6	-2.6
COC(=O)CCC(=O)OC1(C)C(=O)C=C2C=C(C3CC3)N(CC(C)C)C=C2C1=O (stereo unspecified)	.	.	.	53.3*	.	-30.9
O=C(O)CCCCCn1c(SCC(=O)c2ccc(O)c(O)c2)nc2ccsc2c1=O	5.0	47.3*	0.6	16.9	-22.6	1.6
Cc1c(C)n(-c2ccc(Cl)cc2)c2ncnc(N)c12	0.4	6.0	-1.2	14.7	10.9	8.4
O=C(c1cn[nH]c1)c1cc(F)ccc1O	-6.2	31.2*	-16.7	15.3	-12.8	2.4
CNc1nc(OCC(F)(F)F)nc(N2CCN(C34CC5CC(CC(C5)C3)C4)CC2)n1	.	-3.4	.	.	.	.
COc1ccc(OC)c(S(=O)(=O)NCC(=O)NC2CCCc3ccccc32)c1 (stereo unspecified)	.	.	.	-5.2	14.0	0.6
O=C(O)CCNc1ccc(NCCC(=O)O)c2c1C(=O)c1ccccc1C2=O	128.1*	12.7	158.3*	-12.2	3.3	-100.0
CC(C)(C)c1nnc(N/N=C/c2cc(Br)ccc2O)n(N)c1=O	3.3	43.7*	-5.5	.	-4.7	.
CSc1cccc(NC(=O)N2CCCC(CNS(=O)(=O)Cc3ccccc3)C2)c1 (stereo unspecified)	21.8	-0.4	-1.4	9.7	7.6	-2.8
CC(C)CN(C1CCS(=O)(=O)C1)S(=O)(=O)c1ccc(C(C)C)cc1 (stereo unspecified)	1.9	.	-4.5	7.3	0.1	-4.5
CCc1ccc(C(=O)NNC(=O)c2ccc(=O)n(C)n2)cc1	-0.3	2.7	-3.9	10.2	-6.0	2.1
CC1=CC(=O)C(C(C)C)=C/C1=C(\c1cc(C(C)C)c(OP(=O)(O)O)cc1C)c1ccccc1C(=O)O	5.0	6.4	1.9	8.0	-52.3	-16.4
COC1=C(c2ccccc2)C(=O)c2ccccc2C1=O	0.1	12.1	-0.4	16.0	23.7	-45.2
COc1ccc(Br)cc1CN(C)C(=O)Cc1ccc(OC)c(S(=O)(=O)N2CCOCC2)c1	.	.	-9.9	-3.2	-9.8	4.2
N#CC(C#SN)=C1CCCCC1	15.1	29.5*	-12.5	0.2	8.9	3.0
O/N=C\c1ccc(-c2ccccc2)o1	-2.1	-3.5	-8.9	3.5	25.7	5.2
COc1ccc(OC)c(C2C(C#N)=C(N)Oc3cc(N)ccc32)c1 (stereo unspecified)	5.0	8.0	-5.7	-4.1	-2.8	11.5
C=CCC(CC(O)COCCC)C(=O)NNC(=S)Nc1ccccc1 (stereo unspecified)	-4.3	30.0*	4.5	0.5	7.4	-6.5
COc1ccc(C2C=C(c3ccc(Br)s3)Nc3ncnn32)cc1OC (stereo unspecified)	2.4	36.1*	6.4	15.4	.	-1.6
SMILES	EBNA-1 inh	M18AAP inhibitor	ZTA counter	Apaf-1 inh	PfG6PD inh	UBC13 inh
C[N+](C)(CCOc1ccccc1)Cc1ccccc1	.	.	.	.	47.2	.
CN(C)c1ccc(NC(=O)CSc2nnc(-c3ccco3)c(-c3ccco3)n2)cc1	-6.9	30.9*	-2.2	20.9	56.3	-31.0
CCCCn1c(-c2cccnc2)n[nH]c1=S	6.8	30.5*	15.1	-7.9	18.2	5.3
N#Cc1c(SCC(=O)Nc2nccs2)sc2c(O)cc(=O)[nH]c12	-8.0	29.3*	0.5	7.7	43.4	-5.3
O=C(Nc1ccc2nc(-c3ccccc3)[nH]c2c1)c1ccco1	2.8	-0.9	-17.7	0.2	69.5*	13.4
CCOC(=O)c1c(-c2ccco2)csc1N	2.1	21.2	-2.1	4.3	24.3	-5.4
CC1(C)Cc2c(sc3ncnc(NN)c23)CO1	-2.5	30.4*	3.8	-12.0	0.0	-8.8
COC1=CC(=O)C=C(OC)C1=O	.	.	.	.	124.5*	.
CCc1ccc(OCC(=O)NNC(=S)NC(=O)C2CC2)c(Br)c1	.	2.5	.	-8.0	-19.1	72.5*
CC(C)(C)c1ccc(C(=O)Nc2cccc(-n3cnnn3)c2)cc1	-9.8	-9.1	13.0	28.5	35.1	1.4
Fc1cccc(Oc2nc3ccccc3n3cccc23)c1	17.3	-5.8	-11.0	2.9	25.0	12.4
COc1cc(C2CC(=O)N3CN(c4ccccc4C)CSC3=C2C#N)cc(OC)c1OC (stereo unspecified)	2.5	33.5*	-3.9	33.0	.	-36.9
O=C1C=CC(=O)N1c1ccccc1N1C(=O)C=CC1=O	.	.	.	.	114.4*	.
COC(=O)CCC(=O)OC1(C)C(=O)C=C2C=C(C3CC3)N(C3CCCCC3)C=C2C1=O (stereo unspecified)	2.6	.	8.3	62.4*	45.9	-62.0
N#CC1=C(N)NC(=S)C(C(N)=O)C1c1ccc(Cl)cc1Cl (stereo unspecified)	0.2	30.3*	11.4	-6.6	47.5	3.4
CCN1C(=O)/C(=C/C=C2/Sc3ccc4ccccc4c3N2CCO)SC1=S	-19.0	50.2*	-6.7	-4.3	46.1	-21.7
c1ccc(CCN=C2CCCc3c2[nH]c2ccccc32)cc1	4.1	-12.3	8.2	-8.8	-0.1	3.2
COC(=O)c1ccc2c(=O)n(Cc3ccc(C(=O)NCCCN4CCC(C)CC4)cc3)c(=S)[nH]c2c1	4.6	-2.6	6.6	-2.8	0.0	-4.7
CCOc1ccc(/C=N/n2cc(-c3ccccc3)[nH]c2=S)cc1	12.9	54.0*	7.0	8.1	41.7	-7.5
Cc1c(Cl)c([N+](=O)[O-])nn1CCCC(=O)Nc1cccc(Cl)c1	10.0	-4.3	3.2	8.7	23.9	6.7
Fc1ccc(NC(=S)Nc2cccc3ccccc23)cc1	0.4	13.7	7.3	84.7*	-1.4	-36.8
CCC(C)N(C(=O)COc1ccc(Cl)c2cccnc12)C1CCS(=O)(=O)C1 (stereo unspecified)	-12.7	.	-12.1	5.7	12.9	55.3*
Cc1cnc(NC(=O)CSc2nnc(COc3c(C)cccc3C)o2)s1	-3.9	28.3*	-1.6	1.4	-13.9	6.0
C=C(C)COc1ccc(-c2ncnc(C(F)(F)F)c2-c2ccccc2)c(O)c1	-11.4	-2.0	-0.1	8.8	25.5	-3.3

Screening results (PubChem BioAssay)
